Assays:
Mus musculus [1] = experiment: Hepatoprotective activity against D-galactosamine/lipopolysaccharide-induced liver injury in ddY mouse assessed as inhibition of increase in sAST level at 10 mg/kg, po administered 1 hr before D-GalN/LPS challenge measured after 10 hrs; format: functional
Outline: (§1)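 Male ddY mice (25–30 g), fasted 20 h. Sample suspended in 5% gum arabic, given orally at 10 mL/kg 1 h before i.p. D-GalN (350 mg/kg) plus LPS (10 μg/kg) in saline. Vehicle controls dosed alike. Blood from infraorbital venous plexus at 10 h; sAST and sALT by Reitman–Frankel method. Hydrocortisone as reference.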

Mus musculus [2] = experiment: Hepatoprotective activity against D-galactosamine/lipopolysaccharide-induced liver injury in ddY mouse assessed as inhibition of increase in sALT level at 10 mg/kg, po administered 1 hr before D-GalN/LPS challenge measured after 10 hrs; format: functional; outline: as §1
Mus musculus [3] = experiment: Hepatoprotective activity against D-galactosamine/lipopolysaccharide-induced liver injury in ddY mouse assessed as inhibition of increase in sAST level at 25 mg/kg, po administered 1 hr before D-GalN/LPS challenge measured after 10 hrs; format: functional; outline: as §1
Mus musculus [4] = experiment: Hepatoprotective activity against D-galactosamine/lipopolysaccharide-induced liver injury in ddY mouse assessed as inhibition of increase in sALT level at 25 mg/kg, po administered 1 hr before D-GalN/LPS challenge measured after 10 hrs; format: functional; outline: as §1
L929 = experiment: Cytoprotective activity in mouse L929 cells assessed as inhibition of TNF-alpha-induced cytotoxicity after 44 hrs by MTT assay; format: functional, cell-based; conditions: L929, 44 h
Outline: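 L929 cells kept in MEM with 10% FBS and non-essential amino acids at 37 °C, 5% CO2; seeded 3 × 10^4 cells/well, exposed 44 h to TNF-α (20 ng/mL) with or without sample (DMSO, final 0.5%). Viability by MTT: formazan dissolved in acidic isopropanol, OD 570 nm (ref 655 nm). Inhibition % = (sample − control)/(normal − control) × 100.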

Hepatocyte = experiment: Hepatoprotective activity in ddY mouse primary cultured hepatocytes assessed as inhibition of D-galactosamine-induced cytotoxicity after 44 hrs by MTT assay; format: functional, cell-based
Outline: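 Hepatocytes isolated from male ddY mice (30–35 g) by collagenase perfusion; 4 × 10^4 cells/well in William's E with 10% FBS, pre-cultured 4 h at 37 °C, 5% CO2, then 44 h with D-GalN (2 mM) ± sample. MTT (4 h); formazan in isopropanol/0.04 M HCl, OD 570 nm (ref 655 nm). Inhibition % = (sample − control)/(normal − control) × 100.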

Mus musculus [5] = experiment: Hepatoprotective activity against D-galactosamine/lipopolysaccharide-induced liver injury in ddY mouse assessed as inhibition of increase in sAST level at 100 mg/kg, po administered 1 hr before D-GalN/LPS challenge measured after 10 hrs; format: functional; outline: as §1
Mus musculus [6] = experiment: Hepatoprotective activity against D-galactosamine/lipopolysaccharide-induced liver injury in ddY mouse assessed as inhibition of increase in sALT level at 100 mg/kg, po administered 1 hr before D-GalN/LPS challenge measured after 10 hrs; format: functional; outline: as §1
[7] = tested on: Peritoneal macrophage cell; experiment: Inhibition of LPS-induced TNFalpha production in ddY mouse peritoneal macrophages; format: functional, cell-based
Outline: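 Thioglycollate-elicited peritoneal macrophages from male ddY mice, 5 × 10^5 cells/well in RPMI 1640 with 5% FBS, 1 h pre-culture, nonadherent cells washed off. Compound (DMSO, final 0.5%) added 10 min before LPS (medium containing 10 μg/mL), 4 h incubation; TNF-α in medium by ELISA.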

[8] = tested on: Peritoneal macrophage cell; experiment: Inhibition of LPS-induced nitric oxide production in ddY mouse peritoneal macrophages; format: functional, cell-based

C[C@]12CCC(=O)C=C1CC[C@@H]1[C@@H]2[C@@H](O)C[C@@]2(C)[C@H]1CC[C@]2(O)C(=O)CO [HYDROCORTISONE]
inhibition in vivo at 10 mg/kg (Mus musculus [1]): 94.2%
inhibition in vivo at 10 mg/kg (Mus musculus [2]): 97.7%

C[C@@H]1O[C@@H](O[C@@H]2[C@@H](O)[C@H](OCCc3ccc(O)c(O)c3)O[C@H](COC(=O)/C=C/c3ccc(O)c(O)c3)[C@H]2O)[C@H](O)[C@H](O)[C@H]1O [ISOACTEOSIDE]
inhibition in vivo at 25 mg/kg (Mus musculus [3]): 46.1%
inhibition in vivo at 25 mg/kg (Mus musculus [4]): 40.2%
IC50 (L929): 22.7 µM
IC50 (Hepatocyte): 5.3 µM
inhibition in vivo at 100 mg/kg (Mus musculus [5]): 70.9%
inhibition in vivo at 100 mg/kg (Mus musculus [6]): 58.7%
IC50 [7]: > 100 µM
IC50 [8]: > 100 µM

C[C@H]1O[C@H](O[C@@H]2[C@@H](O)[C@H](OCCc3ccc(O)c(O)c3)O[C@H](CO[C@H]3O[C@@H](CO)[C@H](O)[C@@H](O)[C@@H]3O)[C@H]2OC(=O)/C=C/c2ccc(O)c(O)c2)[C@@H](O)[C@@H](O)[C@@H]1O [ECHINACOSIDE]
inhibition in vivo at 25 mg/kg (Mus musculus [3]): 61.2%
inhibition in vivo at 25 mg/kg (Mus musculus [4]): 43.8%
IC50 (L929): 31.1 µM
IC50 (Hepatocyte): 10.2 µM
inhibition in vivo at 100 mg/kg (Mus musculus [5]): 66.7%
inhibition in vivo at 100 mg/kg (Mus musculus [6]): 52%
IC50 [7]: > 100 µM
IC50 [8]: > 100 µM

C[C@@H]1O[C@@H](O[C@@H]2[C@@H](O)[C@H](OCCc3ccc(O)c(O)c3)O[C@H](CO)[C@H]2OC(=O)/C=C/c2ccc(O)c(O)c2)[C@H](O)[C@H](O)[C@H]1O [ACETOSIDE]
inhibition in vivo at 25 mg/kg (Mus musculus [3]): 51.3%
inhibition in vivo at 25 mg/kg (Mus musculus [4]): 44.4%
IC50 (L929): 17.8 µM
IC50 (Hepatocyte): 4.6 µM
inhibition in vivo at 100 mg/kg (Mus musculus [5]): 68.5%
inhibition in vivo at 100 mg/kg (Mus musculus [6]): 59.5%
IC50 [7]: > 100 µM
IC50 [8]: > 100 µM

COc1cc(C2Oc3cc([C@H]4Oc5cc(O)cc(O)c5C(=O)[C@@H]4O)ccc3OC2CO)ccc1O (stereo partly drawn) [SILIBININ]
IC50 (L929): 60.4 µM
IC50 (Hepatocyte): 38.8 µM

From ChEMBL document CHEMBL1157606, “Acylated phenylethanoid oligoglycosides with hepatoprotective activity from the desert plant Cistanche tubulosa” (Bioorg Med Chem, 2010)
